Test results from PMC10884431 (Heliyon, 2024).

Columns and labels:
[1] = target: SARS-CoV-2 main protease (M^pro) (Severe acute respiratory syndrome coronavirus 2, UniProt P0DTD1); assay: M^pro inhibition assay; assay type: biochemical; details: read-out: SARS-CoV-2 M^pro inhibition percentage, reference at 1 μM
[2] = target: HIV-1 reverse transcriptase (Human immunodeficiency virus type 1 group M subtype B, UniProt P03366); assay: HIV-1 reverse transcriptase inhibition assay; assay type: biochemical; details: positive control at 1 μM
Procedure, shortened: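 Test compound in DMSO is added, then reverse transcriptase (25 nM solution), and the mix is held 30 min at room temperature. The reaction is stopped with EDTA, PicoGreen is added and endpoint fluorescence is read at 485/535 nm. % inhibition is taken against a DMSO control, minus an EDTA-pretreated blank. Nevirapine is the reference.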

macrophages = assay: Nitric oxide; assay type: cell-based; details: positive control at 5 μM
Procedure, shortened: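 NO production measured by absorbance at 540 nm on a microplate reader. The assay was run in triplicate and repeated in three independent experiments.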

alpha-glucosidase = details: from the lichen Parmotrema dilatatum; cited from earlier work

Cc1cccc(C)c1OCC(=O)N[C@@H](Cc1ccccc1)[C@@H](O)C[C@H](Cc1ccccc1)NC(=O)[C@H](C(C)C)N1CCCNC1=O [Lopinavir]
inhibition at 1 µM [1]: 47.7 ± 1.7%

Cc1ccnc2c1NC(=O)c1cccnc1N2C1CC1 [Nevirapine]
HIV-1 reverse transcriptase inhibition percentage [2]: 38.3 ± 2.5%

Cc1ccc(S(=O)(=O)/C=C/C#N)cc1 [Bay 11–7082]
% NO inhibition ±SD (macrophages): 72.5 ± 3.9%
% Cell viability ±SD (macrophages; NO assay): 82.7 ± 5.3%

COC(=O)c1c(C)c(Cc2c(O)c(Oc3c(C=O)c(O)cc(C)c3C(=O)OC)c3c(c2O)C(=O)O[C@@H]3OC)c(O)c(C=O)c1O [parmetherines B]
Alpha-glucosidase inhibition (in words) (alpha-glucosidase): strong

COC(=O)c1c(C)c(Cc2c(O)c(Oc3c(C=O)c(O)cc(C)c3C(=O)OC)c3c(c2O)C(=O)O[C@@H]3O)c(O)c(C=O)c1O [parmetherines A]
Alpha-glucosidase inhibition (in words) (alpha-glucosidase): strong
